# Laboratory results from the EternaBench riboswitch data.
# Test system: MS2 coat protein
# Assay: apparent Kd, MS2 coat protein; higher = weaker binding; RNA-MaP array; FMN 200 µM where present
# In short: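 Stalled E. coli RNA polymerase transcribed the designs on Illumina sequencing-chip clusters. SNAP-549-labelled MS2 coat protein was titrated from 0.7 or 1.5 nM, doubling to 3 µM, without and then with constant ligand, in 100 mM Tris-HCl pH 7.5, 80 mM KCl, 4 mM MgCl2, BSA, DTT, yeast tRNA and Tween-20. Per-cluster binding curves were fitted to green signal normalised to red-channel RNA signal and control-cluster median Fmax. The apparent Kd is the median of the filtered fits.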
# [1] = designed as: OFF switch for flavin mononucleotide, no ligand
# [2] = ligand present: flavin mononucleotide, designed as: OFF switch for flavin mononucleotide
# [3] = designed as: ON switch for flavin mononucleotide, no ligand
# [4] = ligand present: flavin mononucleotide, designed as: ON switch for flavin mononucleotide
Sequence,apparent Kd [1] [nM],apparent Kd [2] [nM],apparent Kd [3] [nM],apparent Kd [4] [nM]
AAUUUACAUGAGGAUCACCCAUGUCAGGAUAUGGUUUUAUUUUUUUCUUUUCUUGAUUCCAGAAGGGACAGUUA,114,63.9,,
AAUAUGAGCUGGUUUAAAACUCAAACAUGAGGAUCACCCAUGUAGGAUAUCAGCACGAUAAGUGCUGAGAAGGACAUCCAGCUC,15,18.9,,
UUCGUGCAGCGUUGCUGUACGCGUACAUGAGGAUCACCCAUGUAGGAUAUGGUACGCUUUGCGUGCUAGAAGGAUAUGGAGAGG,15.2,18.9,,
CGUAAGCAAGGAUAUACAUGAGGAUCACCCAUGUAGCUUUGCUUCGUGGGCACAACAUGUAGAAGGUGCGAAAA,15.3,13.3,,
GUGAUCGACAUGAGGAUCACCCAUGUGGAUUCGUUGAGCGGCAGAAGGCGAUGUAGAAAAGAACUCGAGGAUAUGCACGUGUCA,,,7.22,6.76
UUGGACGUCGUAGGAUAUGUAGGAUAUUCCUACAUGAGGAUCACCCAUGUUGACAUGGAAGAAGGACAGCAGGACGAUGUCCAU,,,690,12.9
CCCUCAACAUGAGGAUCACCCAUGUAGGAUAUCGCUAUUGUAAUCAUGAAACAUGAUUACAAUAGCGAGAAGGACAUAUGUCCC,13.8,15.3,,
AUGUGGUGCGUAGGAUAUCAUUGAGGGUAACCCUGAGAAGGACGUGAGGACAUGAGGAUCACCCAUGUGGAUCACCCAUGUCAU,150,301,,
CUGCUGGAGCUUUGCUUUAGUCGUACAUGAGGAUCACCCAUGUAGGAUAUGGUGGGCUUUGCUUACUAGAAGGAUAGAGUGGUC,49.9,36.3,,
AAAUUUUGUCAAGGAUAUGUAUAAUUGAGUUGAAAACAUGAGGAUCACCCAUGUAUAUGGUGGGAACAGAAGGUGAAUAAGUAA,195,151,,
UUGAAGAAUUAAGGAUAUUGAAUACAUAUGUUAAACAUGAGGAUCACCCAUGUGGGUUGCGGUAUCGAGAAGGUAAAUUACUAG,,,83,78.7
AGAAACUACGAGAAGGACAUGUGAAAAGCCGCAAACAUGAGGAUCACCCAUGUAGGAUAUCGUAGUUUCAGGAUCGUGAGAUCA,54.6,442,,
UCAUACGGUGAGGAUAUCUCCGUUAAAGUAUGUAGAGAAGGCGCUACAUGAGGAUCACCCAUGUUUGUGGGCAG,392,278,,
UAUAUAAUUAAGAGCUGGAACUCAACAUGAGGAUCACCCAUGUAGGAUAUCAGCACGAUAAGUGCUGAGAAGGACAUCCAGCUC,16.6,17.8,,
GGCACACAUGAGGAUCACCCAUGUGAGGAUAUGUUAGUUUCGGCCAAAGCCGAAAUUAACAGAAGGCACAUGCC,14.9,26.4,,
CCGGAAGGUUAGGAUAUGCUUCCACAUAUCUAAGCAGAAGGAACCACAUGAGGAUCACCCAUGUUUAUGGGCCG,262,261,,
GUUUAGUGAGGAUAUGUGGCUUCGAUCGUGAGAUCGAGGCUACAGAAGGCACAUGAGGAUCACCCAUGUUCCUU,14.4,51.6,,
AACCGACAUGAGGAUCACCCAUGUCAGGAUAUGGACUGACACCCAAAGGGUGGAGGAACCAGAAGGGACUGGGC,39.9,101,,
GUUAUUUAUGUAGGAUAUGCGAGGCGAGCCUAAGCAGAAGGACAUGAGGAUCACCCAUGUAUUGCGGUUUGCGUUCAGAUCGCU,21.1,37.8,,
GUGGCGACGUAGAAGGGUGACAUGAGGAUCACCCAUGUGCCGAUAUUUCUCGAGAUAUGUCGGCCACAGGAUAUACGUGCCAUC,,,40.1,56
GGAUGCAAGGAGAAGGGCUACUGGUUGAAACCUGCGGCCUCUGGAACAUGAGGAUCACCCAUGUAGCAGGAUAUCCUUACGUGA,233,32.8,,
UUGGUUGUCGUAGGAUAUGUAGGAUAUUCCUACAUGAGGAUCACCCAUGUUCGCAUGGAAGAAGGACGGAAGGACGAUGACCAA,,,233,153
CCUCCACAUGAGGAUCACCCAUGUCAGGAUAUCGUGCGCGCGUUUUCGGUCUUUCGCGCGAGAAGGGACGACUG,30.3,30.9,,
AGUGCUAUGUAGAAGGCAGAUCUGAUUCAGAUCUGAGGAUAUACAUGAGGAUCACCCAUGUUAUGCACCAGCACGAGAGUGCAU,20,98,,
UGUCCACAUGAGGAUCACCCAUGUGAGGAUAUCCAUAAACACAUCGUAUGUGUAUUAUGGAGAAGGCACACACA,16.1,21.9,,
GUCCUACAUGAGGAUCACCCAUGUGAGGAUAUGGUUUCGCUGGCCGUAGCCAGUGGAACCAGAAGGCGCGUGAU,65.3,73.4,,
UCAGAAGUCACAGGAUAUCCGGCGUAGCACACAGGAGAAGGGUGAUCACGAGCACAUGAGGAUCACCCAUGUGACAUUUGUGGG,,,53.6,27.5
UUAAUUCUGAUUCUUGAAAUACAUGAGGAUCACCCAUGUUCACAGGAUAUUGAUUAUGUUAGUAACAAGAAGGGUGUAACAUAU,30.6,85.6,,

Sequence,apparent Kd [1] [nM],apparent Kd [2] [nM],apparent Kd [3] [nM],apparent Kd [4] [nM]
CAUUAAUUCAUUAUAGUAAUUAUACAGGAUAUGUUACAUGAGGAUCACCCAUGUAUUCAUGGUAUACAGAAGGGUAAUACUAGA,12.6,13.9,,
AAACAGUACGAGAAGGGCUACAUGAGGAUCACCCAUGUAGACGGUCGUGUGGCAGGAUAUCGAACGCACCCGAAACGGUGUGUU,5.07,7.03,,
UUGUACCGGUGAGGAUAUUUUUAAUAGAACUUUAUGAUAUACAUGAGGAUCACCCAUGUUACUUUAAAGAAGGCAUCGGAUUAU,18.9,14.8,,
UUUUUAUAACAAGGAUAUACUAAACAUGAGGAUCACCCAUGUAAUAUUAUGAGUGAGAGAGAUAAGUAGAAGGUGUAUUAUUUU,100,137,,
GCACGGUAAGUGAGGAUAUACCUCUGGAUACAGAGGUAGAAGGCACAUGAGGAUCACCCAUGUCUCAGCCGUGC,16.3,78.2,,
GUAGCUAUCGGAGGAUAUUUAUACCGUAAACGGACAUGAGGAUCACCCAUGUGGCGAAAGCCUUGGGAGAAGGCCGAUAGCUAC,,,32.6,4.68
GCAGAUCAAGUGAGGAUAUCGUCUACCUCGGUAGACGAGAAGGCACAUGAGGAUCACCCAUGUGAUUGAUCUGC,17.6,23.6,,
GCGGUUACGGUUGGCACUUAGCGAGAGGAUAUGGAAAACAAGACAUGAGGAUCACCCAUGUACUAUCAGAAGGCUCGAGCACGC,,,7.76,5.8
GGGCCAUAGUAGAAGGGAUAUACGAAAGGUAUAUCAGGAUAUACAUGAGGAUCACCCAUGUUCUAACAGUGAUAGUCCUCCCUA,22.4,69.8,,
CAGUAAUUCGAAGGAUAUGGUUACAUGAGGAUCACCCAUGUAUUUUUUGUGAUCUUAAAAUUGAUCCAGAAGGUCGAAUUACUG,177,373,,
GUUUUUUGUCAUGUACAUGAGGAACAUGAGGAUCACCCAUGUAGAAGGAAUUUUUUUAAGUUUAGUUAGGAUAUACAUAUAUUA,49,24.7,,
ACCUUCAAAGGAUAUGCGACUGGACGCCUUGCCAUGUAUAGACAUGAGGAUCACCCAUGUAGAAGGUUGGAGGA,30.7,47.7,,
UGUCGGAGCAGAGGAUAUACAUGAGGAUCACCCAUGUAAUAAAGUGAAGCCUGGAAACGGGCAAUGUAGAAGGCUGCUCCGACA,11.3,87.8,,
UAAUCGUUGCAGAAGGUUAUUAUUAUAUCGUGUCACUUAACAUGAGGAUCACCCAUGUUUUUGAUGAAGGAUAUGCAACGGUAG,6.74,6.83,,
CCCUCACAUGAGGAUCACCCAUGUCAGGAUAUUCAAAGCGCAAAUGCGCCAAAUGCAGGAAGAAGGGACGUGCC,15.1,20.5,,
GGAUGUCAAAGACAUCCAAUACGAACAUGAGGAUCACCCAUGUAGGAUAUGCUACUCAAAGAGUAGCAGAAGGACAUGUGUCUU,30.6,164,,
UGAGUGUGAGGAUAUAUGGUAGGGAUGAAGGGAUAGAAUUAGUAGAAGGUACAUGAGGAUCACCCAUGUUAGGA,24.4,21.9,,
UCUAGACAUGAGGAUCACCCAUGUGAGGAUAUGAUGCGAUCGUCGAAAGACGAUAGCAUCAGAAGGCACAAAUG,66.5,200,,
GUCUUCCUAGGAUAUACAUGAGGAUCACCCAUGUACAGUUUCGUCUAGGGAUACUCGCGUAGAAGGAGGUGGAU,20.8,26.5,,
GCGUAUAUAAGAUUUAUUUAACAGUCAGAAGGUGAUAAUACGACAUGAGGAUCACCCAUGUAAUUCAAGGAUAUGAUCUUACGC,,,133,65.7
CUUAUGUAAGGAUAUCAGUAGUAAAAAAAUAAAAUUACUACUGAGAAGGUACAUGAGGAUCACCCAUGUCUUUC,113,50.5,,
UACAUGUGAGGAUAUGUACGAAGCCCGGCUGGGCCUCGCAGGCAGAAGGCACAUGAGGAUCACCCAUGUGACCG,15.9,53.4,,
GAGCGAAAGCUCAAUGUCGAUAGCAGAAGGACAUGUAAAUACAUGAAAACAUGAGGAUCACCCAUGUAGGAUAUGCUAUCGACU,5.46,12.7,,
CGAGUGUAAGGAUAUUCGGCACUAGGGACCACCCUAGUGUAGAAGAAGGUACAUGAGGAUCACCCAUGUGGUUA,369,428,,
AUGCUUCACACAGGAUAUACAUGAGGAUCACCCAUGUGUCCAAAGUAGCCGACACGAGCUACGCGGUAGAAGGGUGUGAAGCAU,18.6,52.2,,
UGUCGGAGCAGAGGAUAUUACAUGAGGAUCACCCAUGUAAGAACCAAUAGCUGGAAACAGCAAUGUAAGAAGGCUGCUCCGACA,5.27,15.9,,
UAAAUACAUGAGGAUCACCCAUGUGAGGAUAUCCGAUGAUUCGGAGAAAGGACCCGUUGGAGAAGGCAUAGGGC,27.1,21,,
